The IC50 is the point on the concentration scale where inhibition reaches its midpoint. A word on the MIC: it is the least concentration at which growth counts as inhibited.

This note sets out measurements from ChEMBL document CHEMBL3098051, “Rational design and synthesis of novel dibenzo[b,d]furan-1,2,3-triazole conjugates as potent inhibitors of Mycobacterium tuberculosis” (Eur J Med Chem, 2014).

The nature of data set [1]: Selectivity index, ratio of IC50 for HEK293T cells to MIC for Mycobacterium tuberculosis H37Rv ATCC 27294. It counts as toxicity, cell-based, HEK-293T. The conditions noted are these: human, read-out: Selectivity Index. In a few lines:
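SI was taken as the approximated IC50 in HEK293T cells (72 h MTT) relative to MIC against H37Rv (agar dilution, 28 days). SI above 10 was counted as nontoxic.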

For the next data set, the system named is HEK-293T. Description: Cytotoxicity against HEK293T cells after 72 hrs by MTT assay. Format: cell-based. Particulars: Homo sapiens. In a few lines:
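Human embryonic kidney 293T cells were exposed to compound for 72 h. Viability was read by cellular conversion of MTT to formazan, and percentage growth of cells was reported.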
(Formazan colour is commonly taken as a measure of viable cells.)

Data set [2] can be described thus: Cytotoxicity against HEK293T cells at 50 ug/ml after 72 hrs by MTT assay. Format: cell-based, HEK-293T. The conditions noted are these: human, read-out: INH.
The subject of data set [3] is Mycobacterium tuberculosis. Description: Antimycobacterial activity against Mycobacterium tuberculosis H37Rv ATCC 27294 assessed as parasite growth inhibition after 28 days by agar dilution method. Format: functional. Particulars: H37Rv ATCC 27294, 672 h. In short, it runs like this: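 Inoculum from fresh Middlebrook 7H11 agar slants with OADC supplement, adjusted to 1 mg/mL wet weight in 0.05% Tween 80 saline and diluted to about 10^7 cfu/mL. Suspension was spotted onto 7H11 agar tubes containing 10-fold serial drug dilutions and incubated at 37 °C. Read at 28 days. MIC was the lowest concentration completely inhibiting growth, run in triplicate at pH 7.40.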
A general note: Agar dilution tests growth on a series of plates holding different concentrations.

In brackets after ≈: the same amount, converted by molar mass. Bounds are passed on as bounds.

Consider `CCOC(=O)Cn1cc(-c2ccc3oc4ccccc4c3c2)nn1`, for which, in data set [1], the selectivity ratio is above 25. For the same molecule, in the data set on HEK-293T, the IC50 is above 50 µg/mL. Further, the cytotoxicity at 72 h, 50 ug/ml in data set [2] was 38.8%. For the same molecule, the minimum inhibitory concentration (MIC) in data set [3] amounted to 1.56 µg/mL (≈ 4.85 µM).

`OCCCCn1cc(-c2ccc3oc4ccccc4c3c2)nn1`: the selectivity ratio in data set [1] was determined as 1. Besides, in the data set with HEK-293T, the 50% inhibitory concentration (IC50) was above 50 µg/mL. Further, in data set [2], the cytotoxicity at 72 h, 50 ug/ml worked out at 21.9%. In addition, the minimum inhibitory concentration (MIC) in data set [3] came to 50 µg/mL (≈ 163 µM).

Take `c1ccc(Cn2cc(-c3ccc4oc5ccccc5c4c3)nn2)cc1`: in data set [1], the selectivity ratio is 1. Also, the IC50 in the data set on HEK-293T is above 50 µg/mL. Also, in data set [2], the cytotoxicity at 72 h, 50 ug/ml was 36.1%. Moreover, the MIC in data set [3] was found to be 50 µg/mL (≈ 154 µM).

As for `COc1cccc(Cn2cc(-c3ccc4oc5ccccc5c4c3)nn2)c1`, the selectivity ratio in data set [1] was 25. The concentration for half-maximal inhibition (IC50) with HEK-293T was below 50 µg/mL. Moreover, the cytotoxicity at 72 h, 50 ug/ml in data set [2] is 62.1%. Moreover, the minimum inhibitory concentration (MIC) in data set [3] worked out at 0.78 µg/mL (≈ 2.19 µM).

Turning to `COc1ccc(Cn2cc(-c3ccc4oc5ccccc5c4c3)nn2)cc1`, the selectivity ratio in data set [1] came to 16. The molecule further came in with an IC50 with HEK-293T of 50 µg/mL (≈ 141 µM). Also, in data set [2], the cytotoxicity at 72 h, 50 ug/ml was found to be 52.7%. Besides, in data set [3], the MIC amounted to 3.12 µg/mL (≈ 8.78 µM).

As for `Brc1ccc(Cn2cc(-c3ccc4oc5ccccc5c4c3)nn2)cc1`, the selectivity ratio in data set [1] was above 25. The IC50 in the data set with HEK-293T was above 50 µg/mL. In addition, the cytotoxicity at 72 h, 50 ug/ml in data set [2] was 27.8%. In data set [3], the minimum inhibitory concentration (MIC) is 0.78 µg/mL (≈ 1.93 µM).

Regarding `Brc1cccc(Cn2cc(-c3ccc4oc5ccccc5c4c3)nn2)c1`, the selectivity ratio in data set [1] was above 10. For the same molecule, in the data set with HEK-293T, the half-maximal inhibitory concentration (IC50) is above 50 µg/mL. For the same molecule, the cytotoxicity at 72 h, 50 ug/ml in data set [2] was found to be 12%. In data set [3], the MIC worked out at 6.25 µg/mL (≈ 15.5 µM).

On to `O=[N+]([O-])c1ccc(Cn2cc(-c3ccc4oc5ccccc5c4c3)nn2)cc1`, for which the selectivity ratio in data set [1] is 1. For the same molecule, the half-maximal inhibitory concentration (IC50) with HEK-293T was 50 µg/mL (≈ 135 µM). In data set [2], the cytotoxicity at 72 h, 50 ug/ml was 46.3%. Also, in data set [3], the minimal inhibitory concentration (MIC) amounted to 50 µg/mL (≈ 135 µM).

Regarding `COC(=O)c1ccc(Cn2cc(-c3ccc4oc5ccccc5c4c3)nn2)cc1`, the selectivity ratio in data set [1] is 1. Besides, the half-inhibitory concentration (IC50) in the data set with HEK-293T is below 50 µg/mL. Besides, the cytotoxicity at 72 h, 50 ug/ml in data set [2] stood at 58.1%. Moreover, the MIC in data set [3] was determined as 25 µg/mL (≈ 65.2 µM).

As for `Cc1ccc(C(C)n2cc(-c3ccc4oc5ccccc5c4c3)nn2)cc1` (centres undefined), the selectivity ratio in data set [1] stood at 16. Further, the IC50 with HEK-293T is 50 µg/mL (≈ 141 µM). Further, the cytotoxicity at 72 h, 50 ug/ml in data set [2] came out at 43.1%. Moreover, the minimal inhibitory concentration (MIC) in data set [3] was found to be 3.12 µg/mL (≈ 8.83 µM).

Turning to `COc1ccc(C(C)n2cc(-c3ccc4oc5ccccc5c4c3)nn2)cc1` (centres undefined), the selectivity ratio in data set [1] is above 16. The molecule also came in with an IC50 with HEK-293T above 50 µg/mL. In data set [2], the cytotoxicity at 72 h, 50 ug/ml was 18.9%. Besides, the MIC in data set [3] is 3.12 µg/mL (≈ 8.45 µM).

For `CC(c1ccc([N+](=O)[O-])cc1)n1cc(-c2ccc3oc4ccccc4c3c2)nn1` (centres undefined), in data set [1], the selectivity ratio came out at 2. Besides, the concentration for half-maximal inhibition (IC50) in the data set with HEK-293T was above 50 µg/mL. For the same molecule, the cytotoxicity at 72 h, 50 ug/ml in data set [2] was found to be 38.9%. Besides, the minimum inhibitory concentration (MIC) in data set [3] is 25 µg/mL (≈ 65 µM).

For the molecule `CC(c1ccc2oc3ccccc3c2c1)n1cc(-c2ccc3oc4ccccc4c3c2)nn1` (centres undefined), in data set [1], the selectivity ratio was determined as 1. Moreover, the IC50 with HEK-293T was 50 µg/mL (≈ 116 µM). The cytotoxicity at 72 h, 50 ug/ml in data set [2] was 52.6%. Further, in data set [3], the MIC was 50 µg/mL (≈ 116 µM).

With `CC(c1ccc2sc3ccccc3c2c1)n1cc(-c2ccc3oc4ccccc4c3c2)nn1` (centres undefined), the selectivity ratio in data set [1] came out at 1. In the data set with HEK-293T, this molecule returned an IC50 below 50 µg/mL. Also, the cytotoxicity at 72 h, 50 ug/ml in data set [2] came out at 61.1%. For the same molecule, in data set [3], the MIC came to 25 µg/mL (≈ 56.1 µM).

Regarding `CC[C@@H](CO)NCCN[C@@H](CC)CO` [ETHAMBUTOL], the minimum inhibitory concentration (MIC) in data set [3] came to 3.13 µg/mL (≈ 15.3 µM).

On to `NNC(=O)c1ccncc1` [ISONIAZID], for which the MIC in data set [3] turned out to be 0.1 µg/mL (≈ 0.729 µM).

For `CO[C@H]1/C=C/O[C@@]2(C)Oc3c(C)c(O)c4c(O)c(c(/C=N/N5CCN(C)CC5)c(O)c4c3C2=O)NC(=O)/C(C)=C\C=C\[C@H](C)[C@H](O)[C@@H](C)[C@@H](O)[C@@H](C)[C@H](OC(C)=O)[C@@H]1C` [RIFAMPIN], in data set [3], the minimal inhibitory concentration (MIC) was determined as 0.2 µg/mL (≈ 0.243 µM).
